# In ChEMBL document CHEMBL1123300 (J Med Chem, 1986):
# Non-standard residues stand in square brackets, D forms with d. Residues, ends and D or L forms follow the SMILES beside them. *: point of attachment. Ala(1-Adamantyl) = N[C@@H](CC12CC3CC(CC(C3)C1)C2)C(=O)O; Sta = CC(C)C[C@H](N)[C@@H](O)CC(=O)O; Adoc = O=C(OC12CC3CC(CC(C3)C1)C2)*; NMeF = CN[C@@H](Cc1ccccc1)C(=O)O; X1 = CC(C)(C)OC(=O)NCCS(=O)(=O)*; αMeF = C[C@](N)(Cc1ccccc1)C(=O)O; Phg = N[C@H](C(=O)O)c1ccccc1; Isovaleryl = CC(C)CC(=O)*; Nle = CCCC[C@H](N)C(=O)O; Nva = CCC[C@H](N)C(=O)O; Cbz = O=C(OCc1ccccc1)*; Boc = CC(C)(C)OC(=O)*; Moc = COC(=O)*
# Experiments:
# Renin [1] = target: T1, Renin (Homo sapiens, UniProt P00797); assay: In vitro inhibitory activity against dog plasma renin; assay type: cell-free, Canis lupus familiaris; details: target entry is the homologue from another species
# T1 sequence (P00797 whole entry): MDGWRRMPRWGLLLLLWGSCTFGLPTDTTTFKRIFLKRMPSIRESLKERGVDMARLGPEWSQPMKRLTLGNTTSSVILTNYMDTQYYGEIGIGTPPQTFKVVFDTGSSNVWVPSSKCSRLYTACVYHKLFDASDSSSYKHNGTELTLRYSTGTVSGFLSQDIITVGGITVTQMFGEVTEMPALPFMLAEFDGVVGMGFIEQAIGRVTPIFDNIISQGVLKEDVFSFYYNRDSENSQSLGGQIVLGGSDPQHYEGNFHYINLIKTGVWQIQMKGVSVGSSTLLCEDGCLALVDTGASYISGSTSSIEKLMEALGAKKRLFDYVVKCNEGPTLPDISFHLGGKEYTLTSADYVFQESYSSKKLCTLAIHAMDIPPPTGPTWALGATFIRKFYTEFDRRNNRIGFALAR
# Renin [2] = target: T2, Renin (Rattus norvegicus, UniProt P08424); assay: In vitro inhibitory activity against rat plasma renin; assay type: cell-free
# T2 sequence (P08424 whole entry): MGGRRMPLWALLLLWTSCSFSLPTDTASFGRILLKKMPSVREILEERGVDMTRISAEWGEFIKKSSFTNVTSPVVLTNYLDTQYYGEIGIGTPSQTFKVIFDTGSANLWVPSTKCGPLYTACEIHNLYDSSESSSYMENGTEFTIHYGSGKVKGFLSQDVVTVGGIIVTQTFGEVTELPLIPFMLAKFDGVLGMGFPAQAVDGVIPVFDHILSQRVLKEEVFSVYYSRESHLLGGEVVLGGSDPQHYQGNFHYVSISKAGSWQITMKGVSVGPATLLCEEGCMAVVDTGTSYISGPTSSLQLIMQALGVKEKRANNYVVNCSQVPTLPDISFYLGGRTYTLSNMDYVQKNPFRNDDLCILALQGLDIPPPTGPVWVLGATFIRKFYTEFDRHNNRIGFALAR
# Renin [3] = target: T1, Renin; assay: In vitro inhibitory activity against human plasma renin; assay type: cell-free
# Renin [4] = target: T1, Renin; assay: In vitro inhibitory activity against monkey plasma renin; assay type: cell-free, Cercopithecidae; details: target entry is the homologue from another species
# Renin [5] = target: T1, Renin; assay: In vitro inhibitory activity against man (human) plasma renin; assay type: cell-free
# Renin [6] = target: T1, Renin; assay: In vitro inhibitory activity against monkey (Callithrix jacchus) plasma renin; assay type: cell-free; details: target entry is the homologue from another species
# Procedure, shortened: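 Pooled plasma from animals whose plasma renin activity was stimulated with furosemide, incubated at 37 °C in pH 7.4 phosphate buffer with phenylmethanesulfonyl fluoride as angiotensinase inhibitor and increasing inhibitor concentrations. Angiotensin I generated was measured by RIA (Haber method). IC50 came from nonlinear logit vs log-concentration regression over five to seven concentrations.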
# Renin [7] = target: T1, Renin; assay: Inhibition of man plasma renin activity; assay type: cell-free
# Renin [8] = target: T1, Renin; assay: Inhibition of monkey plasma renin activity; assay type: cell-free, Cercopithecidae; details: target entry is the homologue from another species
# Renin [9] = target: T2, Renin; assay: Inhibition of rat plasma renin activity
# Renin [10] = target: T1, Renin; assay: Inhibition of dog plasma renin activity; assay type: cell-free, Canis lupus familiaris; details: target entry is the homologue from another species
Structure (SMILES),IC50 (Renin [3]),further results
COC(=O)C[C@H](O)[C@H](CC(C)C)NC(=O)[C@H](C)NC(=O)C[C@H](O)[C@H](CC(C)C)NC(=O)[C@H](Cc1ccccc1)NC(=O)[C@H](Cc1ccccc1)NC(=O)OC(C)(C)C,190 nM,IC50 (Renin [1]): 76 nM; IC50 (Renin [2]): 190 nM; IC50 (Renin [4]): 0.13 µM
CCC[C@H](N[C@@H](CC(C)C)[C@@H](O)CC(=O)N[C@@H](C)C(=O)N[C@@H](CC(C)C)[C@@H](O)CC(=O)OC)C(=O)N[C@@H](Cc1ccccc1)C(=O)NC(=O)CC(C)C,42 nM,IC50 (Renin [5]): 42 nM; IC50 (Renin [1]): 58 nM; IC50 (Renin [2]): 880 nM; IC50 (Renin [6]): 30 nM
COC(=O)CC(O)[C@H](CC(C)C)NC(=O)[C@H](C)NC(=O)CC(O)[C@H](CC(C)C)NC(=O)[C@@H](Cc1ccccc1)NC(=O)[C@H](Cc1ccccc1)NC(=O)OCc1ccccc1 (stereo not given in full),> 10000 nM,
COC(=O)CC(O)[C@H](CC(C)C)NC(=O)[C@H](C)NC(=O)CC(O)[C@H](CC(C)C)NC(=O)[C@H](Cc1ccccc1)NC(=O)[C@@H](Cc1ccccc1)NC(=O)OC(C)(C)C (stereo not given in full),> 10000 nM,
COC(=O)CC(O)[C@H](CC(C)C)NC(=O)[C@H](C)NC(=O)CC(O)[C@H](CC(C)C)NC(=O)CNC(=O)[C@H](Cc1ccccc1)NC(=O)CC(C)C (stereo not given in full),4700 nM,
COC(=O)CC(O)[C@H](CC(C)C)NC(=O)[C@H](C)NC(=O)CC(O)[C@H](CC(C)C)NC(=O)[C@@H](NS(=O)(=O)CCNC(=O)OCc1ccccc1)C(C)C (stereo not given in full),> 10000 nM,
COC(=O)CC(O)[C@H](CC(C)C)NC(=O)[C@H](C)NC(=O)CC(O)[C@H](CC(C)C)NC(=O)CCCNC(=O)[C@H](Cc1ccccc1)NC(=O)CC(C)C (stereo not given in full),200 nM,
COC(=O)C[C@H](O)[C@H](CC(C)C)NC(=O)[C@H](C)NC(=O)C[C@H](O)[C@H](CC(C)C)NC(=O)[C@H](Cc1ccccc1)NC(=O)[C@H](Cc1ccccc1)NC(C)=O (Ac-FF[Sta]A[Sta]-OMe),1400 nM,
COC(=O)C[C@H](O)[C@H](CC(C)C)NC(=O)[C@H](C)NC(=O)C[C@H](O)[C@H](CC(C)C)NC(=O)[C@H](Cc1ccccc1)NC(=O)[C@H](Cc1ccccc1)NC(=O)OC12CC3CC(CC(C3)C1)C2 (Adoc-FF[Sta]A[Sta]-OMe),3000 nM,
CCCC[C@H](NC(=O)[C@H](Cc1ccccc1)NC(=O)OC(C)(C)C)C(=O)N[C@@H](CC(C)C)[C@@H](O)CC(=O)N[C@@H](C)C(=O)N[C@@H](CC(C)C)[C@@H](O)CC(=O)O (Boc-F[Nle][Sta]A[Sta]-OH),30 nM,
CCC[C@H](NC(=O)[C@H](Cc1ccccc1)NC(=O)OC(C)(C)C)C(=O)N[C@@H](CC(C)C)[C@@H](O)CC(=O)N[C@@H](C)C(=O)N[C@@H](CC(C)C)[C@@H](O)CC(=O)OC (Boc-F[Nva][Sta]A[Sta]-OMe),51 nM,
COC(=O)C[C@H](O)[C@H](CC(C)C)NC(=O)[C@H](C)NC(=O)C[C@H](O)[C@H](CC(C)C)NC(=O)[C@H](Cc1c[nH]cn1)NC(=O)[C@H](Cc1c[nH]c2ccccc12)NC(=O)OC(C)(C)C (Boc-WH[Sta]A[Sta]-OMe),140 nM,IC50 (Renin [7]): 140 nM; IC50 (Renin [8]): 110 nM; IC50 (Renin [9]): 1300 nM
COC(=O)C[C@H](O)[C@H](CC(C)C)NC(=O)[C@H](C)NC(=O)C[C@H](O)[C@H](CC(C)C)NC(=O)[C@H](Cc1c[nH]c2ccccc12)NC(=O)[C@H](Cc1c[nH]c2ccccc12)NC(=O)OC(C)(C)C (Boc-WW[Sta]A[Sta]-OMe),,IC50 (Renin [9]): 1000 nM
COC(=O)C[C@H](O)[C@H](CC(C)C)NC(=O)[C@H](C)NC(=O)C[C@H](O)[C@H](CC(C)C)NC(=O)[C@H](Cc1c[nH]cn1)NC(=O)[C@H](CC12CC3CC(CC(C3)C1)C2)NC(=O)OC(C)(C)C (Boc-[Ala(1-Adamantyl)]H[Sta]A[Sta]-OMe),250 nM,IC50 (Renin [5]): 250 nM; IC50 (Renin [1]): 650 nM; IC50 (Renin [2]): 2200 nM
COC(=O)C[C@H](O)[C@H](CC(C)C)NC(=O)[C@H](C)NC(=O)C[C@H](O)[C@H](CC(C)C)NC(=O)[C@H](Cc1ccccc1)NC(=O)[C@H](Cc1ccccc1)N(C)C(=O)OC(C)(C)C (Boc-[NMeF]F[Sta]A[Sta]-OMe),> 10000 nM,IC50 (Renin [5]): 15000 nM; IC50 (Renin [2]): 17000 nM; IC50 (Renin [4]): 15 µM
COC(=O)C[C@H](O)[C@H](CC(C)C)NC(=O)[C@H](C)NC(=O)C[C@H](O)[C@H](CC(C)C)NC(=O)[C@H](Cc1ccccc1)NC(=O)[C@@H](NC(=O)OC(C)(C)C)c1ccccc1 (Boc-[Phg]F[Sta]A[Sta]-OMe),> 10000 nM,
COC(=O)C[C@H](O)[C@H](CC(C)C)NC(=O)[C@H](C)NC(=O)C[C@H](O)[C@H](CC(C)C)NC(=O)[C@H](Cc1ccccc1)NC(=O)[C@](C)(Cc1ccccc1)NC(=O)OC(C)(C)C (Boc-[αMeF]F[Sta]A[Sta]-OMe),> 10000 nM,
COC(=O)C[C@H](O)[C@H](CC(C)C)NC(=O)[C@H](C)NC(=O)C[C@H](O)[C@H](CC(C)C)NC(=O)[C@@H]1CCCN1C(=O)[C@H](Cc1ccccc1)NC(=O)OCc1ccccc1 (Cbz-FP[Sta]A[Sta]-OMe),10000 nM,
COC(=O)C[C@H](O)[C@H](CC(C)C)NC(=O)[C@H](C)NC(=O)C[C@H](O)[C@H](CC(C)C)NC(=O)[C@H](Cc1c[nH]c2ccccc12)NC(=O)[C@H](Cc1ccccc1)NC(=O)OCc1ccccc1 (Cbz-FW[Sta]A[Sta]-OMe),1400 nM,
COC(=O)C[C@H](O)[C@H](CC(C)C)NC(=O)[C@H](C)NC(=O)C[C@H](O)[C@H](CC(C)C)NC(=O)[C@@H](NC(=O)[C@H](Cc1c[nH]c2ccccc12)NC(=O)OCc1ccccc1)C(C)C (Cbz-WV[Sta]A[Sta]-OMe),,IC50 (Renin [7]): 150 nM; IC50 (Renin [8]): 25 nM; IC50 (Renin [9]): 22 nM; IC50 (Renin [10]): 42 nM
CCCC[C@H](NC(=O)[C@@H](N)Cc1ccccc1)C(=O)N[C@@H](CC(C)C)[C@@H](O)CC(=O)N[C@@H](C)C(=O)N[C@@H](CC(C)C)[C@@H](O)CC(=O)OC (H-F[Nle][Sta]A[Sta]-OMe),7700 nM,
COC(=O)C[C@H](O)[C@H](CC(C)C)NC(=O)[C@H](C)NC(=O)C[C@H](O)[C@H](CC(C)C)NC(=O)[C@H](Cc1ccccc1)NC(=O)[C@H](Cc1ccccc1)NC(=O)CC(C)C (Isovaleryl-FF[Sta]A[Sta]-OMe),320 nM,
COC(=O)C[C@H](O)[C@H](CC(C)C)NC(=O)[C@H](C)NC(=O)C[C@H](O)[C@H](CC(C)C)NC(=O)[C@H](CCCCN)NC(=O)[C@H](Cc1ccccc1)NC(=O)CC(C)C (Isovaleryl-FK[Sta]A[Sta]-OMe),> 10000 nM,
COC(=O)C[C@H](O)[C@H](CC(C)C)NC(=O)[C@H](C)NC(=O)C[C@H](O)[C@H](CC(C)C)NC(=O)[C@H](CC(C)C)NC(=O)[C@H](Cc1ccccc1)NC(=O)CC(C)C (Isovaleryl-FL[Sta]A[Sta]-OMe),75 nM,
CCC[C@H](NC(=O)[C@H](Cc1ccccc1)NC(=O)OC)C(=O)N[C@@H](CC(C)C)[C@@H](O)CC(=O)N[C@@H](C)C(=O)N[C@@H](CC(C)C)[C@@H](O)CC(=O)OC (Moc-F[Nva][Sta]A[Sta]-OMe),260 nM,
COC(=O)C[C@H](O)[C@H](CC(C)C)NC(=O)[C@H](C)NC(=O)C[C@H](O)[C@H](CC(C)C)NC(=O)[C@H](Cc1ccccc1)NC(=O)[C@H](Cc1ccccc1)NS(=O)(=O)CCNC(=O)OC(C)(C)C (X1-FF[Sta]A[Sta]-OMe),180 nM,
